The test system of test [1] is Pseudomonas aeruginosa. Description: Antibiofilm activity against Pseudomonas aeruginosa clinical isolate 24 assessed as inhibition of biofilm formation at MIC incubated for 24 hrs by crystal violet staining based microtiter plate method. The format is functional, organism-based. A digest of the protocol: (§1)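 Washed overnight cultures in BM2 medium at 1 × 10^6 CFU/mL with 2-fold serial peptide dilutions in a U-bottom 96-well plate. Incubated 24 h at 37 °C without agitation. Unattached cells washed off, then 0.1% crystal violet stain read at 590 nm. No-bacteria blanks. Biomass expressed as % of untreated biofilm. At least three biological repeats.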

Test [2] concerns Pseudomonas aeruginosa. Description: Antibiofilm activity against Pseudomonas aeruginosa clinical isolate 25 assessed as inhibition of biofilm formation at MIC incubated for 24 hrs by crystal violet staining based microtiter plate method. The class given is functional, organism-based. An outline of the steps:
as §1

Test [3] relates to Pseudomonas aeruginosa. Description: Antibiofilm activity against Pseudomonas aeruginosa clinical isolate 46 assessed as inhibition of biofilm formation at MIC incubated for 24 hrs by crystal violet staining based microtiter plate method. The format is functional, organism-based. A digest of the protocol: as §1
In test [4] the test system is Pseudomonas aeruginosa. Description: Antibiofilm activity against Pseudomonas aeruginosa clinical isolate 25 assessed as inhibition of biofilm formation at 1.56 uM incubated for 24 hrs by crystal violet staining based microtiter plate method. The format is functional, organism-based. A digest of the protocol:
as §1

The subject of test [5] is Pseudomonas aeruginosa. Description: Antibiofilm activity against Pseudomonas aeruginosa clinical isolate 40 assessed as inhibition of biofilm formation at 1.56 uM incubated for 24 hrs by crystal violet staining based microtiter plate method. The class given is functional, organism-based. An outline of the steps:
as §1

The subject of test [6] is Pseudomonas aeruginosa. Description: Antibiofilm activity against Pseudomonas aeruginosa clinical isolate 238 assessed as inhibition of biofilm formation at 1.56 uM incubated for 24 hrs by crystal violet staining based microtiter plate method. The class given is functional, organism-based. An outline of the steps:
as §1

The test system of test [7] is Pseudomonas aeruginosa. Description: Antibiofilm activity against Pseudomonas aeruginosa clinical isolate 629 assessed as inhibition of biofilm formation at 1.56 uM incubated for 24 hrs by crystal violet staining based microtiter plate method. The class given is functional, organism-based. A digest of the protocol: as §1
Test [8] deals with Pseudomonas aeruginosa. Description: Antibiofilm activity against Pseudomonas aeruginosa PAO1 assessed as inhibition of biofilm formation at 1.56 uM incubated for 24 hrs by crystal violet staining based microtiter plate method. The class given is functional, organism-based.
Test [9] deals with Pseudomonas aeruginosa. Description: Antibiofilm activity against Pseudomonas aeruginosa clinical isolate 82 in artificial sputum medium at 50 uM incubated for 24 hrs by resazurin staining based microtiter plate method. The format is functional, organism-based. An outline of the steps:
(§2)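 Washed overnight culture set to OD ~0.05 in BM2, diluted 1:100 into artificial sputum medium (pH 6.9) in 24-well plates. Grown 3 days aerobically at 37 °C with agitation. Peptides (12.5–100 μM) added for 24 h with agitation. Biofilm disrupted by cellulase for 1 h at 37 °C. Resazurin 0.02% for 1–2 h, fluorescence ex 530/em 590 nm; viability as % of untreated wells.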

Test [10] deals with Pseudomonas aeruginosa. Description: Antibiofilm activity against Pseudomonas aeruginosa clinical isolate 82 in artificial sputum medium at 25 uM incubated for 24 hrs by resazurin staining based microtiter plate method relative to control. The format is functional. A digest of the protocol: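 Overnight cultures were washed, resuspended in BM2 to OD ~0.05, and diluted 1:100 into artificial sputum medium (pH 6.9). Biofilms grew 3 days at 37 °C with aerobic agitation in 24-well plates. Peptides (12.5–100 μM) were then added for 24 h with agitation. Biofilm was disrupted with cellulase for 1 h at 37 °C. Resazurin (0.02%) was added for 1–2 h, fluorescence read at ex 530/em 590 nm, and viability expressed as % of untreated wells.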
In general terms: The colour change of resazurin is a common sign of viable cells or microbes.

Test [11] concerns Pseudomonas aeruginosa. Description: Antibiofilm activity against Pseudomonas aeruginosa PAO1 in artificial sputum medium at 25 uM incubated for 24 hrs by resazurin staining based microtiter plate method relative to control. The class given is functional. A digest of the protocol:
as §2

Test [12] relates to Pseudomonas aeruginosa. Description: Induction of biofilm degradation of Pseudomonas aeruginosa clinical isolate 46 derived from cystic fibrosis patient sputum at 1.56 to 50 uM by crystal violet based staining analysis. The class given is functional. The conditions noted are these: dose 1.56-50 µM. A digest of the protocol: (§3)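 Biofilm grown from 1 × 10^6 CFU/mL in pooled CF patient sputum diluted 10-fold with BM2, static, 37 °C, 24 h. Unattached cells rinsed off, then serial peptide dilutions (1.56–50 μM) applied for 1 h. Washed and stained with 0.1% crystal violet, read at 590 nm. Reported as % of untreated biomass, with no-bacteria blanks.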

The test system of test [13] is Pseudomonas aeruginosa. Description: Induction of biofilm degradation of Pseudomonas aeruginosa clinical isolate 82 derived from cystic fibrosis patient sputum at 1.56 to 50 uM by crystal violet based staining analysis. The format is functional. The settings on record: dose 1.56-50 µM. An outline of the steps: as §3
In test [14] the test system is Pseudomonas aeruginosa. Description: Drug resistance in Pseudomonas aeruginosa PAO1 in BM2 medium assessed as fold change in MIC.
Test [15] concerns Pseudomonas aeruginosa. Description: Drug resistance in Pseudomonas aeruginosa clinical isolate 24 in BM2 medium assessed as fold change in MIC.
Test [16] relates to Pseudomonas aeruginosa. Description: Induction of biofilm degradation of Pseudomonas aeruginosa clinical isolate 59 at 12.5 uM incubated for 1 hr by crystal violet staining analysis.
The test system of test [17] is Pseudomonas aeruginosa PAO1. Description: Induction of biofilm degradation of Pseudomonas aeruginosa PAO1 in cystic fibrosis patient sputum at 10 uM incubated for 48 hr by resazurin staining based confocal microscopy analysis.
Test [18] has as its system Pseudomonas aeruginosa. Description: Induction of biofilm degradation of Pseudomonas aeruginosa clinical isolate 59 at 50 uM incubated for 1 hr by crystal violet staining analysis relative to control. The format is functional. An outline of the steps: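 Inoculum of 1 × 10^6 CFU/mL was grown 24 h at 37 °C without agitation to form biofilm. Wells were rinsed of unattached bacteria and exposed for 1 h to serial peptide dilutions (1.56–50 μM). They were then washed, stained with 0.1% crystal violet, and read at 590 nm with no-bacteria blanks. Biomass is given as % of untreated biofilm.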

The subject of test [19] is Pseudomonas aeruginosa. Description: Antibiofilm activity against Pseudomonas aeruginosa clinical isolate 24 in basal medium 2 at 12.5 to 100 uM incubated for 24 hrs by resazurin staining based microtiter plate method. The class given is functional, organism-based. The settings on record: dose 12.5-100 µM.
Test [20] relates to Pseudomonas aeruginosa. Description: Antibiofilm activity against Pseudomonas aeruginosa clinical isolate 46 in basal medium 2 at 12.5 to 100 uM incubated for 24 hrs by resazurin staining based microtiter plate method. The settings on record: dose 12.5-100 µM. The class given is functional, organism-based.
The subject of test [21] is Pseudomonas aeruginosa. Description: Antibiofilm activity against Pseudomonas aeruginosa clinical isolate 82 in basal medium 2 at 12.5 to 100 uM incubated for 24 hrs by resazurin staining based microtiter plate method. The class given is functional, organism-based. The conditions noted are these: dose 12.5-100 µM.
The subject of test [22] is Pseudomonas aeruginosa. Description: Antibiofilm activity against Pseudomonas aeruginosa PAO1 in basal medium 2 at 12.5 to 100 uM incubated for 24 hrs by resazurin staining based microtiter plate method. The class given is functional, organism-based. The conditions noted are these: dose 12.5-100 µM.
In test [23] the test system is Pseudomonas aeruginosa. Description: Induction of biofilm degradation of Pseudomonas aeruginosa clinical isolate 46 at sub MIC concentration incubated for 1 hr by crystal violet staining analysis. The class given is functional. An outline of the steps: (§4)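 Bacteria at 1 × 10^6 CFU/mL in BM2 grown static at 37 °C for 24 h to form biofilm. Wells rinsed of unattached cells, then exposed for 1 h to serial peptide dilutions (1.56–50 μM). Washed, stained with 0.1% crystal violet, A590 read. Biomass given as % of untreated biofilm; no-bacteria wells as blanks. At least three biological repeats.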

The test system of test [24] is Pseudomonas aeruginosa. Description: Induction of biofilm degradation of Pseudomonas aeruginosa clinical isolate 59 at sub MIC concentration incubated for 1 hr by crystal violet staining analysis. The class given is functional. A digest of the protocol: as §4
Test [25] has as its system Pseudomonas aeruginosa. Description: Induction of biofilm degradation of Pseudomonas aeruginosa clinical isolate 71 at sub MIC concentration incubated for 1 hr by crystal violet staining analysis. The class given is functional. A digest of the protocol:
as §4

Test [26] concerns Pseudomonas aeruginosa. Description: Induction of biofilm degradation of Pseudomonas aeruginosa clinical isolate 99 at sub MIC concentration incubated for 1 hr by crystal violet staining analysis. The format is functional. A digest of the protocol:
as §4

The structures appear in SMILES notation. Calls of active or inactive are those of the source. The rule behind the calls is not given here.

With `CC(C)C[C@H](NC(=O)[C@H](CC(C)C)NC(=O)[C@H](CCCCN)NC(=O)[C@H](CC(C)C)NC(=O)[C@H](CC(C)C)NC(=O)[C@H](CCCCN)NC(=O)[C@H](CCCCN)NC(=O)[C@H](CC(C)C)NC(=O)[C@H](CC(C)C)NC(=O)[C@H](CCCCN)NC(=O)[C@H](CCCCN)NC(=O)[C@H](CC(C)C)NC(=O)[C@H](CC(C)C)NC(=O)[C@H](CCCCN)NC(=O)[C@@H](N)CC(C)C)C(N)=O`, the inhibition result in test [1], in test [2], in test [3], in test [4], in test [5] and in test [6] was “Active” each time. In addition, the inhibition result in [7] and in test [8] was “Active” in each case. For the same molecule, the outcome in [9], in test [12], in [13], in test [16] and in test [17] was Active. The figures for the Activity in test [10] and in test [11] were 57.94% and 66.7%, respectively. Besides, the “fold change (FC)” value in test [14] and in test [15] was less than 20 throughout.

With `CC[C@H](C)[C@H](NC(=O)[C@H](CCCCN)NC(=O)[C@H](CCC(=O)O)NC(=O)[C@H](CCCCN)NC(=O)[C@H](CO)NC(=O)[C@H](CCCCN)NC(=O)[C@H](CCCNC(=N)N)NC(=O)[C@H](Cc1ccccc1)NC(=O)[C@H](Cc1ccccc1)NC(=O)[C@H](CC(=O)O)NC(=O)CNC(=O)[C@H](CC(C)C)NC(=O)[C@@H](N)CC(C)C)C(=O)NCC(=O)N[C@@H](CCCCN)C(=O)N[C@@H](CCC(=O)O)C(=O)N[C@@H](Cc1ccccc1)C(=O)N[C@@H](CCCCN)C(=O)N[C@@H](CCCNC(=N)N)C(=O)N[C@H](C(=O)N[C@H](C(=O)N[C@@H](CCC(N)=O)C(=O)N[C@@H](CCCNC(=N)N)C(=O)N[C@H](C(=O)N[C@@H](CCCCN)C(=O)N[C@@H](CC(=O)O)C(=O)N[C@@H](Cc1ccccc1)C(=O)N[C@@H](CC(C)C)C(=O)N[C@@H](CCCNC(=N)N)C(=O)N[C@@H](CC(N)=O)C(=O)N[C@@H](CC(C)C)C(=O)N[C@H](C(=O)N1CCC[C@H]1C(=O)N[C@@H](CCCNC(=N)N)C(=O)N[C@H](C(=O)N[C@@H](CCC(=O)O)C(=O)N[C@@H](CO)C(N)=O)[C@@H](C)O)C(C)C)[C@@H](C)CC)C(C)C)[C@@H](C)CC`, the inhibition result in test [1], in [2] and in [3] was “Active” throughout. The same molecule registered an Activity in test [18] of 40%. Moreover, the outcome in [19], in [20], in test [21] and in test [22] was Active. Further, the “fold change (FC)” value in test [14] and in [15] was less than 20 throughout.

In turn, `CC(C)C[C@H](NC(=O)[C@H](CC(C)C)NC(=O)[C@H](CC(C)C)NC(=O)[C@H](CC(C)C)NC(=O)[C@H](CC(C)C)NC(=O)[C@H](CC(C)C)NC(=O)[C@H](CC(C)C)NC(=O)[C@H](CC(C)C)NC(=O)[C@H](CC(C)C)NC(=O)[C@H](CCCCN)NC(=O)[C@H](CCCCN)NC(=O)[C@@H](N)CCCCN)C(=O)N[C@@H](CCCCN)C(=O)N[C@@H](CCCCN)C(=O)N[C@@H](CCCCN)C(N)=O` returned an Activity in test [18] of 40%. The outcome in test [23], in [24], in test [25], in [26], in [19] and in [20] was Active. For the same molecule, the outcome in test [21], in [22] and in [17] was Active.

The record behind these values is ChEMBL document CHEMBL5143722, “Antimicrobial Peptides against Multidrug-Resistant Pseudomonas aeruginosa Biofilm from Cystic Fibrosis Patients” (J Med Chem, 2022).
